This is an account of results in ChEMBL document CHEMBL4028898, “Structure-Activity Relationships of 6- and 8-Gingerol Analogs as Anti-Biofilm Agents” (J Med Chem, 2017).

The test system of data set [1] is Pseudomonas aeruginosa. Description: Agonist activity at Pseudomonas aeruginosa LasR expressed in Escherichia coli DH5alpha at 10 uM after 1.5 hrs by beta-galactosidase reporter gene assay. (A reporter such as luciferase makes a cellular process visible.)
Data set [2] concerns Pseudomonas aeruginosa. The experiment in a line: Antagonist activity at Pseudomonas aeruginosa LasR expressed in Escherichia coli DH5alpha assessed as inhibition of protein interaction with OdDHL at 1 to 10 uM after 1.5 hrs by beta-galactosidase reporter gene assay. Put shortly: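 E. coli DH5α reporter carrying pJN105L (LasR) and pSC11 (lasI::lacZ); overnight culture with 10 µg/mL gentamicin and 50 µg/mL ampicillin diluted 1:100 in LB, used at OD595 0.3. Incubated with compound, OdDHL and 0.4% arabinose at 37 °C for 1.5 hr. β-galactosidase read by luminescence; RLU ratio = luminescence/OD595 ×100.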

The subject of data set [3] is Pseudomonas aeruginosa. Description: Growth inhibition of Pseudomonas aeruginosa PA14 at 100 uM after 24 hrs. An outline of the steps:
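P. aeruginosa PA14 overnight culture (OD595 1.0), 5% dilution with compound (0–100 µM), grown in 96-well plates at 37 °C for 24 h; growth read as OD595.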

Data set [4] relates to Pseudomonas aeruginosa. The experiment in a line: Inhibition of static biofilm formation of Pseudomonas aeruginosa PA14 at 100 uM after 24 hrs by crystal violet staining-based assay. It counts as functional. An outline of the steps: (§1)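 PA14 overnight culture (OD595 1.0) diluted 1:20 in AB medium, pH 7.5, with compound (0–100 µM), in borosilicate bottles, static at 37 °C for 24 hr.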

For data set [5], the system named is Pseudomonas aeruginosa. The experiment in a line: Inhibition of static biofilm formation of Pseudomonas aeruginosa PA14 at 10 uM after 24 hrs by crystal violet staining-based assay. It counts as functional. An outline of the steps:
as §1

Data set [6] concerns Pseudomonas aeruginosa. Description: Inhibition of static biofilm formation of Pseudomonas aeruginosa PA14 assessed as level of biofilm formation at 10 uM after 24 hrs by crystal violet staining-based assay relative to control. Details: scale not given: the % may be the effect or the level left. It counts as functional. Put shortly: as §1
Data set [7] relates to Pseudomonas aeruginosa. The experiment in a line: Inhibition of dynamic biofilm formation of Pseudomonas aeruginosa PA14 assessed as biofilm thickness up to 10 uM after 48 hrs by Ruby/ConA staining-based assay (reference value: 34.5 +/- 1.3 um). The format is functional. An outline of the steps:
(§2)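 Glass slides seeded 24 h at 37 °C, static, with PA14 (OD595 1.0) in AB medium, then placed in a drip-flow reactor fed with AB medium plus compound (0–10 µM) at 0.3 mL/min, 37 °C, 48 hr. PBS-washed biofilm stained 15 min with FITC-ConA (carbohydrate) and SYPRO Ruby (protein); CLSM at 20×; volume (µm³/µm²) and average thickness quantified by Comstat2.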

Data set [8] has as its system Pseudomonas aeruginosa. The experiment in a line: Inhibition of dynamic biofilm formation of Pseudomonas aeruginosa PA14 at 10 uM after 48 hrs by Ruby/ConA staining-based confocal laser scanning microscopic method. The format is functional. Put shortly:
as §2

Data set [9] has as its system Pseudomonas aeruginosa. Description: Inhibition of dynamic biofilm formation of Pseudomonas aeruginosa PA14 assessed as biofilm volume up to 10 uM after 48 hrs by Ruby/ConA staining-based assay (reference value: 23.1 +/- 1.8 um'3/um'2). It counts as functional. Put shortly: as §2
Data set [10] deals with Pseudomonas aeruginosa. Description: Reversible binding affinity to Pseudomonas aeruginosa LasR expressed in Escherichia coli DH5alpha at 1 uM after 1.5 hrs in presence of OdDHL by beta-galactosidase reporter gene assay. Put shortly:
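LasR reporter in E. coli DH5α (pJN105L + pSC11) with 0.4% arabinose, 37 °C, 1.5 hr. Compound at 1 µM tested against OdDHL at 0, 0.1, 1, 10 and 100 µM, compared with no-compound control. β-galactosidase luminescence divided by OD595.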

The test system of data set [11] is Pseudomonas aeruginosa. Description: Inhibition of dynamic biofilm formation of Pseudomonas aeruginosa PA14 assessed as volume of carbohydrates in biofilm up to 10 uM after 48 hrs by Ruby/ConA staining-based assay relative to control. It counts as functional. Details: scale not given: the % may be the effect or the level left. An outline of the steps: as §2

In data set [12] the test system is Pseudomonas aeruginosa. The experiment in a line: Inhibition of dynamic biofilm formation of Pseudomonas aeruginosa PA14 assessed as volume of proteins in biofilm up to 10 uM after 48 hrs by Ruby/ConA staining-based assay relative to control. The format is functional. Details: scale not given: the % may be the effect or the level left. An outline of the steps: as §2

Calls of active or inactive are those of the source. The rule behind the calls is not given here.

Regarding `CCCCCC(O)CC(=O)CCc1ccc(O)c(OC)c1` (stereo not drawn), the outcome with Pseudomonas aeruginosa [1] was inactive. Further, the inhibition entry in the data set with Pseudomonas aeruginosa [2] was “Active”.
Regarding `CCCCCCCCCC(O)CC(=O)CCc1ccc(O)c(OC)c1` (stereo not drawn), the result in the data set with Pseudomonas aeruginosa [1] was inactive. Also, the inhibition result in the data set on Pseudomonas aeruginosa [2] and in the data set on Pseudomonas aeruginosa [4] was “Active” in each case. For the same compound, in the data set on Pseudomonas aeruginosa [3], the “growth inhibition (GI)” value is “Toxic”.
`CCCCCCCCC(O)CC(=O)CCc1ccc(O)c(OC)c1` (stereo not drawn): the outcome with Pseudomonas aeruginosa [1] was inactive. Also, the inhibition entry with Pseudomonas aeruginosa [2] and in the data set on Pseudomonas aeruginosa [4] was “Active” throughout. Further, the “growth inhibition (GI)” value with Pseudomonas aeruginosa [3] is “Toxic”.
Turning to `CCCCCCCC(O)CC(=O)CCc1cccc(OC)c1` (stereo not drawn), the inhibition entry in the data set with Pseudomonas aeruginosa [2] was “Active”.
Turning to `CCCCCCCC(=O)/C=C/c1ccc(O)c(OC)c1`, the inhibition entry in the data set with Pseudomonas aeruginosa [2] and in the data set on Pseudomonas aeruginosa [5] was “Active” each time.
Consider `CCCCCC(O)CC(=O)/C=C/c1ccc(O)c(OC)c1` (stereo not drawn), for which the inhibition result in the data set on Pseudomonas aeruginosa [2] is “Active”.
As for `CCCCCCC(O)CC(=O)CCc1ccc(O)c(OC)c1` (stereo not drawn), in the data set with Pseudomonas aeruginosa [1], the result was inactive. Also, in the data set on Pseudomonas aeruginosa [2], the inhibition result was “Active”.
For `CCCCCCCCCC(=O)/C=C/c1ccc(O)c(OC)c1`, the inhibition result in the data set on Pseudomonas aeruginosa [2] and in the data set on Pseudomonas aeruginosa [5] was “Active” in each case.
Turning to `CCCCCCCC(O)CC(=O)CCc1ccccc1` (stereo not drawn), the inhibition entry in the data set on Pseudomonas aeruginosa [2] was “Active”.
The same measure, in the same setting: to `CCCCCCCC(O)CC(=O)CCc1ccc(O)c(OCC)c1` (stereo not drawn) belongs “Active”.
Regarding `CCCCCCCC(=O)CCc1ccc(O)c(OC)c1`, the inhibition entry in the data set with Pseudomonas aeruginosa [2] and in the data set with Pseudomonas aeruginosa [5] was “Active” in each case.
Consider `CCCCCCC[C@@H](O)CC(=O)CCc1ccc(O)c(OC)c1`, for which the figures for the Activity with Pseudomonas aeruginosa [6], in the data set with Pseudomonas aeruginosa [7] and with Pseudomonas aeruginosa [9] were 72%, 13.9 um and 9.7 um3/um2, respectively. Also, the inhibition entry in the data set on Pseudomonas aeruginosa [2] and with Pseudomonas aeruginosa [8] was “Active” throughout. Moreover, the “growth inhibition (GI)” value with Pseudomonas aeruginosa [3] was “Non-Toxic”.
As for `CCCCCCC[C@@H](O)CC(=O)/C=C/c1ccc(O)c(OC)c1`, the Activity is reported as 10.3 um in the data set on Pseudomonas aeruginosa [7], 47 - 74% in the data set on Pseudomonas aeruginosa [11], 23 - 56% with Pseudomonas aeruginosa [12] and 7.4 um3/um2 in the data set with Pseudomonas aeruginosa [9]. The inhibition result in the data set with Pseudomonas aeruginosa [2], with Pseudomonas aeruginosa [5] and in the data set on Pseudomonas aeruginosa [8] was “Active” each time. Moreover, the outcome with Pseudomonas aeruginosa [10] was Active. The “growth inhibition (GI)” value in the data set with Pseudomonas aeruginosa [3] is “Non-Toxic”.
On to `CCCCCCCC(O)CC(=O)CCc1ccc(F)cc1` (stereo not drawn), for which the inhibition entry in the data set on Pseudomonas aeruginosa [2] and in the data set with Pseudomonas aeruginosa [5] was “Active” each time.
Take `CCCCCCC[C@H](O)CC(=O)CCc1ccc(O)c(OC)c1`: the Activity came out at 100% in the data set with Pseudomonas aeruginosa [6], 17 um with Pseudomonas aeruginosa [7] and 17 um3/um2 in the data set on Pseudomonas aeruginosa [9]. Besides, the inhibition result with Pseudomonas aeruginosa [2] and with Pseudomonas aeruginosa [8] was “Active” in each case.
As for `CCCCCCCC(O)CC(=O)CCc1ccc(O)c(OC)c1` (stereo not drawn), the outcome in the data set with Pseudomonas aeruginosa [1] was inactive. For the same compound, in the data set with Pseudomonas aeruginosa [2], the inhibition entry is “Active”.
As to `CCCCCCCC(O)CC(=O)/C=C/c1ccc(O)c(OC)c1` (stereo not drawn), the inhibition result in the data set with Pseudomonas aeruginosa [2] is “Active”.
In the case of `CCCCCCCC(O)CC(=O)CCc1ccc(F)c(OC)c1` (stereo not drawn), the inhibition entry in the data set on Pseudomonas aeruginosa [2] and in the data set with Pseudomonas aeruginosa [5] was “Active” each time.
As to `CCCCCC(O)CC(=O)CCc1ccc(O)cc1` (stereo not drawn), the inhibition result with Pseudomonas aeruginosa [2] and in the data set with Pseudomonas aeruginosa [5] was “Active” throughout.
On to `CCCCCC(O)CC(=O)CCc1ccc(F)c(OC)c1` (stereo not drawn), for which the inhibition entry with Pseudomonas aeruginosa [2] and in the data set on Pseudomonas aeruginosa [5] was “Active” in each case.
Consider `CCCC(O)CC(=O)CCc1ccc(O)c(OC)c1` (stereo not drawn), for which, in the data set with Pseudomonas aeruginosa [1], the result was inactive. Also, in the data set on Pseudomonas aeruginosa [2], the inhibition result was “Active”.
Turning to `CCCCC(O)CC(=O)CCc1ccc(O)c(OC)c1` (stereo not drawn), the outcome in the data set with Pseudomonas aeruginosa [1] was inactive. Moreover, the inhibition result with Pseudomonas aeruginosa [2] was “Active”.
`CCCCCC(O)CC(=O)CCc1ccc(F)cc1` (stereo not drawn): the inhibition entry in the data set on Pseudomonas aeruginosa [2] and with Pseudomonas aeruginosa [5] was “Active” each time.
Take `CCCCCCCC(O)CC(=O)CCc1ccc(OC)c(OC)c1` (stereo not drawn): the inhibition entry in the data set on Pseudomonas aeruginosa [2] was “Active”.
Turning to `CCCCCCCC(O)CC(=O)CCc1ccc(O)cc1` (stereo not drawn), the inhibition result in the data set with Pseudomonas aeruginosa [2] and with Pseudomonas aeruginosa [5] was “Active” each time.
For `CCCCC[C@H](O)CC(=O)CCc1ccc(O)c(OC)c1`, the inhibition entry in the data set on Pseudomonas aeruginosa [2] and in the data set with Pseudomonas aeruginosa [5] was “Active” throughout.
As for `CCCCCC(O)CC(=O)CCc1ccccc1` (stereo not drawn), in the data set on Pseudomonas aeruginosa [2], the inhibition entry was “Active”.
Take `CCCCCCCCCC(=O)CCc1ccc(O)c(OC)c1`: the inhibition result with Pseudomonas aeruginosa [2] and in the data set with Pseudomonas aeruginosa [5] was “Active” in each case.
`CCCCCC(O)CC(=O)CCc1cccc(OC)c1` (stereo not drawn): the inhibition result with Pseudomonas aeruginosa [2] is “Active”.
